According to ChEMBL document CHEMBL1121495, “Anticandidal activity of pyrimidine-peptide conjugates” (J Med Chem, 1980):

system: Candida albicans; assay: Compound was evaluated for inhibition of transport of trimethionine in Candida albicans WD 18-4; assay type: functional; set-up: concentration or dose not given beside the values
Outline: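 Initial uptake rate of radiolabeled (Met)3 into C. albicans WD 18-4 cells grown 6-8 h at 37 °C with aeration. Washed cells (1.4 mg dry wt/mL) preincubated 10 min at 37 °C, mixed with reaction mix of 2% glucose, citrate-phosphate buffer pH 3.5 (0.012 M) and (Met)3 6.06 x 10^-5 M. Samples filtered at intervals, washed, scintillation counted. Competitor included at 10-fold molar excess over (Met)3.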

| SMILES | Inhibition [%] |
| --- | --- |
| O=C(O)CNC(=O)CNC(=O)c1cc(O)nc(O)n1 | 0 |
| CC(C)C[C@H](NC(=O)[C@H](CC(C)C)NC(=O)c1nc(O)nc(O)c1F)C(=O)O | 40 |
| CC(C)C[C@H](NC(=O)c1nc(O)nc(O)c1F)C(=O)O | 0 |
| CC(C)CC(NC(=O)C(CC(C)C)NC(=O)c1cc(O)nc(O)n1)C(=O)O (stereo not given) | 67 |
| COC(=O)[C@H](CCSC)NC(=O)[C@H](CCSC)NC(=O)c1cc(O)nc(O)n1 | 0 |
